Test results published in ChEMBL document CHEMBL4020708, “Studies of CDK 8/19 inhibitors: Discovery of novel and selective CDK8/19 dual inhibitors and elimination of their CYP3A4 time-dependent inhibition potential” (Bioorg Med Chem, 2017).
Converted amounts (≈) assume the structure as drawn. The source made the active and inactive calls. The calls are words filed in the database; no cut-off is given here.

Key:
[1] = Solubility of the compound at pH 6.8; type: physicochemical; conditions: buffer
Outline: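 Compound added from DMSO solution to JP 2nd disintegration fluid (pH 6.8) and incubated. Precipitate removed by filtration, and filtrate concentration measured by plate reader or HPLC.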

[2] = Cmax in mouse at 1 mg/kg, po administered as cassette dose measured up to 8 hrs by LC/MS/MS analysis; type: ADME, organism-based; design: dose 1 mg/kg, route oral; conditions: in vivo
Outline: (§1)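 Cassette dosing to non-fasted mice, 1 mg/kg po (0–8 h). Plasma obtained from blood by centrifugation, deproteinized with acetonitrile, centrifuged, and the supernatant analysed by LC/MS/MS.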

[3] = test system: EOL1; experiment: Antiproliferative activity against human EOL-1 cells after 168 hrs by Celltiter-Glo luminescent assay; type: functional; conditions: EOL1, 168 h
Outline: (§2)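 Cells seeded at 5×10^2 per well. Compound added 24 h later at an appropriate concentration and incubated 168 h. Viability read by CellTiter-Glo luminescence after 20 min. Nuclear count by CyQuant Direct fluorescence after 1 h.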

[4] = AUC (0 to 8 hrs) in mouse at 1 mg/kg, po administered as cassette dose by LC/MS/MS analysis; type: ADME, organism-based; design: time < 8 hr, dose 1 mg/kg, route oral; conditions: in vivo; outline: as §1
[5] = test system: RPMI-8226; experiment: Antitumor activity against human RPMI8226 cells xenografted in C.B17/Icr-scid/scid Jcl mouse assessed as tumor growth at 15 mg/kg, po bid after 2 weeks relative to control; type: functional
Outline: (§3)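 Female C.B17/Icr-scid/scid Jcl mice, five weeks old, implanted sc in one flank with 1×10^7 RPMI-8226 cells in HBSS:Matrigel 1:1. When tumors reached about 80–140 mm³, dosed po b.i.d. at 15 or 30 mg/kg for 14 days. Caliper volume (0.5×length×width²) and body weight measured twice weekly. Tumor growth expressed as T/C vs vehicle. Mean ± se.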

[6] = target: T1, Cyclin-dependent kinase 8 (Homo sapiens, UniProt P49336); experiment: Inhibition of CDK8 in human SW480 cells assessed as reduction in STAT1 phosphorylation at Ser727 residues up to 30 nM after 1 day by Western blot method; type: cell-based
T1 sequence (P49336 whole entry): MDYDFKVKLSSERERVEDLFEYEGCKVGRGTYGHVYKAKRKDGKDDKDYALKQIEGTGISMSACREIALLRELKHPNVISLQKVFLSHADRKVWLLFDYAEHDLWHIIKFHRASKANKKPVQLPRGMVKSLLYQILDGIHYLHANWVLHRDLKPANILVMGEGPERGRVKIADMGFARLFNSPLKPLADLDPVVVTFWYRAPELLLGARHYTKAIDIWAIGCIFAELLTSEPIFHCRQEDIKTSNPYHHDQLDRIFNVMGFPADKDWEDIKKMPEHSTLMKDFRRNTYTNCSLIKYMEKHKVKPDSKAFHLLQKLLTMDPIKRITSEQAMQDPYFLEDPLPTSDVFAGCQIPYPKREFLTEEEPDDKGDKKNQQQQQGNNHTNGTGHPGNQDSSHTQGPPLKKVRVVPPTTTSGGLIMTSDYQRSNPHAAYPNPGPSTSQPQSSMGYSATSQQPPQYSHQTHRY
Outline: (§4)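 Cell pellets were lysed in 62.5 mM Tris-Cl (pH 7.5), 1% SDS and 5% glycerol, then boiled at 95 °C for 5 min. 5 ug total protein was run on SDS-polyacrylamide gels, transferred and probed for total STAT1 and phospho-STAT1 Ser727. Detection used HRP-conjugated secondary antibodies and ECL plus chemiluminescence.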

[7] = MRT in mouse at 1 mg/kg, po administered as cassette dose measured up to 8 hrs by LC/MS/MS analysis; type: ADME, organism-based; conditions: in vivo; outline: as §1
[8] = test system: Mus musculus; experiment: Toxicity in C.B17/Icr-scid/scid Jcl mouse xenografted with human RPMI8226 cells assessed as change in body weight at 30 mg/kg, po bid after 2 weeks relative to control; type: organism-based; conditions: in vivo, 336 h; outline: as §3
[9] = target: T1, Cyclin-dependent kinase 8; experiment: Inhibition of CDK8 in human SW480 cells assessed as reduction in IFN-gamma induced STAT1 phosphorylation at Ser727 residues preincubated for 2 hrs followed by IFN-gamma addition measured after 1 hr by In-cell western assay; type: cell-based
Outline: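 SW480 cells kept in L-15 with 10% FBS at 37 °C and plated at 6000 cells/well overnight. Compound applied 2 h, then 10 ng/mL IFN-γ for 1 h. Cells fixed, permeabilized and blocked, then probed overnight at 4 °C with anti-pSTAT1 Ser727. IRDye 800CW secondary plus DRAQ5 for DNA, Odyssey imaging.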

[10] = test system: Liver; experiment: Intrinsic clearance in human liver microsomes at 1 umol/L after 15 to 30 mins in presence of NADPH by LC/MS/MS analysis; type: ADME, microsome; conditions: 1 µM
Outline: (§5)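 Human or mouse liver microsomes at 0.2 mg/mL protein in 50 mmol/L phosphate buffer pH 7.4 with 1 μmol/L compound. Reaction started with an NADPH-generating system and stopped at 15 and 30 min with acetonitrile. LC/MS/MS readout. Intrinsic clearance taken as initial metabolic velocity (slope of concentration-time) divided by compound concentration.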

[11] = Oral bioavailability in mouse at 1 mg/kg administered as cassette dose measured up to 8 hrs by LC/MS/MS analysis; type: ADME, organism-based; conditions: in vivo
Outline: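 Bioavailability from mouse cassette dosing, 0.1 mg/kg iv and 1 mg/kg po, non-fasted animals. Plasma was deproteinized with acetonitrile and compound quantified by LC/MS/MS.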

[12] = target: CYP3A4 (Homo sapiens, UniProt P08684); experiment: Time-dependent inhibition of CYP3A4 in human liver microsomes assessed as reduction in testosterone to 6beta-hydroxytestosterone conversion by measuring remaining activity at 30 uM preincubated for 60 mins followed by testosterone addition measured after 20 mins in presence of NADPH by UPLC analysis relative to control; type: ADME; conditions: probe testosterone (6beta-hydroxylation), read-out: Activity
Chain of CYP3A4 (P08684 whole entry): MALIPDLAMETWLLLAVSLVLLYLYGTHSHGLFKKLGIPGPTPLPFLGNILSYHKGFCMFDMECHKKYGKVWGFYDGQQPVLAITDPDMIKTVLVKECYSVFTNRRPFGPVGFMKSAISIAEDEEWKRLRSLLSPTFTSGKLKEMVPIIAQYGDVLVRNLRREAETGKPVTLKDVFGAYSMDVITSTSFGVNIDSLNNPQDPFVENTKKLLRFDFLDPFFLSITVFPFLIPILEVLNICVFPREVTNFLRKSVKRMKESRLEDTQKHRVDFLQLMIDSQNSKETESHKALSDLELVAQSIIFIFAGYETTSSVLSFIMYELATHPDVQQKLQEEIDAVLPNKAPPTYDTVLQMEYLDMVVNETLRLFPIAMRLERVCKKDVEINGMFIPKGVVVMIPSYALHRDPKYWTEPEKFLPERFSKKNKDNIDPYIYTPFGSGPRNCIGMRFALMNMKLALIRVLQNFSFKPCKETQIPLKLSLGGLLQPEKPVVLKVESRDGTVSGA
Outline: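 Compound at 30 μM preincubated with human liver microsomes in phosphate buffer pH 7.4 at 37 °C for 0 or 60 min with an NADPH-generating system. Testosterone then added for 20 min, and 6β-hydroxytestosterone measured by UPLC. Activity expressed as % of DMSO control; % remaining taken after 60 min preincubation.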

[13] = test system: Mus musculus; experiment: In vivo inhibition of STAT1 phosphorylation at Ser727 residues in C.B17/Icr-scid/scid Jcl mouse xenografted with human RPMI8226 cells at 15 to 30 mg/kg, po bid treated for 2 weeks measured over 2 to 8 hrs post dose by Western blot analysis; type: functional, organism-based
Outline: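 Xenografted mice dosed po b.i.d. at 15 or 30 mg/kg for 2 weeks, sampled 2 h and 8 h post-dose on the final day. Samples lysed in Tris-SDS-glycerol buffer and boiled 95 °C for 5 min. 5 ug protein run on SDS-PAGE and blotted for STAT1 and phospho-STAT1 Ser727. HRP secondary with ECL detection.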

[14] = test system: Mus musculus; experiment: Toxicity in C.B17/Icr-scid/scid Jcl mouse xenografted with human RPMI8226 cells assessed as change in body weight at 15 mg/kg, po bid after 2 weeks; type: organism-based; conditions: in vivo, 336 h; outline: as §3
[15] = target: T1, Cyclin-dependent kinase 8; experiment: Inhibition of CDK8 in human RPMI8226 cells assessed as reduction in STAT1 phosphorylation at Ser727 residues up to 30 nM after 1 day by Western blot method; type: cell-based; outline: as §4
[16] = target: CDK8/Cyclin C (Homo sapiens, UniProt P49336); experiment: Inhibition of kinase tracer 236 binding to full length N terminal GST-tagged human CDK8 (1 to 464 end residues) /CycC ( 1 to 283 end residues) expressed in baculovirus expression system after 60 min by TR-FRET assay
Chain of CDK8/Cyclin C (P49336 whole entry): as the sequence (P49336 whole entry) above
Chain of CDK8/Cyclin C (P24863 whole entry, further chain): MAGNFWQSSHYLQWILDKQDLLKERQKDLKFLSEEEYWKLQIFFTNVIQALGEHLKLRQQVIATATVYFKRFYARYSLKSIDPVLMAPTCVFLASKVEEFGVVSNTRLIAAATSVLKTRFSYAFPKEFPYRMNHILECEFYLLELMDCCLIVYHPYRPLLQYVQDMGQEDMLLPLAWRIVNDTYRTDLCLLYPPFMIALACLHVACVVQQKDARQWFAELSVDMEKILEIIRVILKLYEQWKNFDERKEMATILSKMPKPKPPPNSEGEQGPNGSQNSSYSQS
Outline: (§6)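 TR-FRET ligand displacement using 20 nM GST-CDK8/CycC or GST-CDK19/CycC, 20 nM Kinase Tracer 236 and Tb-anti-GST antibody. Buffer 25 mM HEPES, 10 mM MgCl₂, 2 mM DTT, 0.01% Tween-20. Incubated 60 min at rt.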

[17] = target: T1, Cyclin-dependent kinase 8; experiment: Inhibition of CDK8 in human EOL1 cells assessed as reduction in STAT1 phosphorylation at Ser727 residues up to 30 nM after 1 day by Western blot method; type: cell-based; outline: as §4
[18] = test system: RPMI-8226; experiment: Antiproliferative activity against human RPMI8226 cells after 168 hrs by Celltiter-Glo luminescent assay; type: functional; conditions: RPMI-8226, 168 h; outline: as §2
[19] = test system: RPMI-8226; experiment: Antitumor activity against human RPMI8226 cells xenografted in C.B17/Icr-scid/scid Jcl mouse assessed as tumor growth at 30 mg/kg, po bid after 2 weeks relative to control; type: functional; outline: as §3
[20] = test system: Liver; experiment: Intrinsic clearance in mouse liver microsomes at 1 umol/L after 15 to 30 mins in presence of NADPH by LC/MS/MS analysis; type: ADME, microsome; conditions: 1 µM; outline: as §5
[21] = test system: Plasma; experiment: Drug metabolism in mouse plasma assessed as formation of (E)-3-(4-(1H-pyrazol-4-yl)pyridin-3-yl)-N-(4-(morpholinomethyl)phenyl)acrylamide at 1 mg/kg, po administered as cassette dose measured up to 8 hrs by LC/MS/MS analysis; type: ADME, organism-based; conditions: in vivo; outline: as §1
[22] = target: Cyclin-C/Cyclin-dependent kinase 19 (Homo sapiens, UniProt Q9BWU1); experiment: Inhibition of kinase tracer 236 binding to GST-tagged CDK19/CycC (unknown origin) after 60 min by TR-FRET assay; type: protein-complex assay; outline: as §6
Chain of Cyclin-C/Cyclin-dependent kinase 19 (Q9BWU1 whole entry): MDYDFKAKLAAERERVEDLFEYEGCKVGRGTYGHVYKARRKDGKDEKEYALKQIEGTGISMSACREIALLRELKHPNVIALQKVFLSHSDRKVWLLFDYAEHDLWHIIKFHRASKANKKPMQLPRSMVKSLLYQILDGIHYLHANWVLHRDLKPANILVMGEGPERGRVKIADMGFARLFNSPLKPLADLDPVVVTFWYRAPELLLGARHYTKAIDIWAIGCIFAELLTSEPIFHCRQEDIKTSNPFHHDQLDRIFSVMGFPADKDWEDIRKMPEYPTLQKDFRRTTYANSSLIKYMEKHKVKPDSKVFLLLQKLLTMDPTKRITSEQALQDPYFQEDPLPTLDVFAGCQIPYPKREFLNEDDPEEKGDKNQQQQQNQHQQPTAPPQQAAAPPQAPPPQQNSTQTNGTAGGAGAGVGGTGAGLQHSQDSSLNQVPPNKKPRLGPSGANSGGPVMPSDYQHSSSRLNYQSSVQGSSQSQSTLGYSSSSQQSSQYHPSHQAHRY
Chain of Cyclin-C/Cyclin-dependent kinase 19 (P24863 whole entry, further chain): as the sequence (P24863 whole entry, further chain) above

[23] = test system: Plasma; experiment: Drug metabolism in mouse plasma assessed as formation of (E)-4-(1-methyl-1H-pyrazol-4-yl)-3-(3-(4-(morpholinomethyl)phenylamino)-3-oxoprop-1-enyl)pyridine 1-oxide at 1 mg/kg, po administered as cassette dose measured up to 8 hrs by LC/MS/MS analysis; type: ADME, organism-based; conditions: in vivo; outline: as §1
[24] = test system: Plasma; experiment: Drug metabolism in mouse plasma assessed as formation of (E)-N-(4-((2-hydroxyethylamino)methyl)phenyl)-3-(4-(1-methyl-1H-pyrazol-4-yl)pyridin-3-yl)acrylamide at 1 mg/kg, po administered as cassette dose measured up to 8 hrs by LC/MS/MS analysis; type: ADME, organism-based; conditions: in vivo; outline: as §1
[25] = Total clearance in mouse at 1 mg/kg, po administered as cassette dose measured up to 8 hrs by LC/MS/MS analysis; type: ADME, organism-based; conditions: in vivo
[26] = test system: Plasma; experiment: Drug metabolism in mouse plasma assessed as formation of (E)-3-(4-(1-methyl-1H-pyrazol-4-yl)pyridin-3-yl)-N-(4-((3-oxomorpholino)methyl)phenyl)acrylamide at 1 mg/kg, po administered as cassette dose measured up to 8 hrs by LC/MS/MS analysis; type: ADME, organism-based; conditions: in vivo; outline: as §1

Compound | solubility [1] [µg/mL] | Cmax [2] [ng/mL] | AUC(0-t) at 8 h [4] [ng·h/mL] | MRT [7] [h] | EC50 [9] [nM] | microsomal intrinsic clearance [10] [µL/min/mg] | bioavailability [11] [%] | activity at 20 min, 30 µM [12] [%] | IC50 [16] [nM] | intrinsic clearance [20] [µL/min/mg] | also measured
O=C(/C=C/c1cnccc1-c1cnn(C2CC2)c1)Nc1ccc(CN2CC(F)(F)C2)cc1 | 30 (≈ 68.9 µM) | 321 | 370 | 1.6 | 8.4 | 15 | 22.5 | 99 | 2.5 | 97 | GI50 [3]: 6.5 nM; T/C [5]: 29%; inhibition [6]: Active; Activity [8]: 12%; inhibition [13]: Active; Activity [14]: Non-Toxic; inhibition [15]: Active; inhibition [17]: Active; GI50 [18]: 21 nM; T/C [19]: -2%
Cn1cc(-c2ccncc2/C=C/C(=O)Nc2ccc(CN3CCOCC3)cc2)cn1 | 68 (≈ 169 µM) | 47.5 | 76.9 | 1.5 | 13 | 22 | 21.9 | 81 | 6.5 | 77 | Drug metabolism [21]: Metabolite_Detected; IC50 [22]: 15 nM; Drug metabolism [23]: Metabolite_Detected; Drug metabolism [24]: Metabolite_Detected; CL/F [25]: 49.5 mL/min/kg; Drug metabolism [26]: Metabolite_Detected
